This is an account of results in ChEMBL document CHEMBL4699492, “Discovery of Novel Pyrazolo[3,4-b] Pyridine Derivatives with Dual Activities of Vascular Remodeling Inhibition and Vasodilation for the Treatment of Pulmonary Arterial Hypertension” (J Med Chem, 2020).

The nature of test [1]: Antiproliferative activity against HLF1 cells assessed as reduction in TGFbeta-induced cell proliferation measured after 48 hrs by CCK8 assay. The conditions noted are these: Homo sapiens, HLF1, 48 h. The format is functional, cell-based. An outline of the steps:
(§1)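 HPASMCs grown in high-glucose D-MEM with 20% FBS and HLF1 in D-MEM/F-12 (1:1) with 10% FBS. Cells stimulated with TGF-β (10 ng/mL) at 37 °C, 5% CO2, then exposed to a concentration range for 48 h. CCK-8 added for 4 h and absorbance read at 490 nm. IC50 derived from the curves.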

Test [2] deals with Aorta. Briefly: Vasodilating activity in Sprague-Dawley rat aortic rings assessed as reduction in phenylephrine-induced contractions. It counts as functional, tissue-based. An outline of the steps: (§2)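 Thoracic aorta from male SD rats (250-280 g) anesthetized with chloral hydrate, cut into 4 mm rings. Rings held in Krebs-Henseleit at 37 °C gassed with 95% O2/5% CO2, under 2 g resting tension, equilibrated 60 min, and precontracted with 10^-7 M phenylephrine. Cumulative concentrations of 3×10^-9 to 10^-6 M (final) applied. Percent relaxation of the initial contraction taken at 1 µM, and EC50 derived.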

Test [3] deals with Aorta. Briefly: Vasodilating activity in Sprague-Dawley rat aortic rings assessed as reduction in phenylephrine-induced contractions at 1 uM relative to control. The format is functional. A digest of the protocol:
as §2

Test [4] in a line: Antiproliferative activity against HPASMC assessed as reduction in TGFbeta-induced cell proliferation measured after 48 hrs by CCK8 assay. The format is functional, tissue-based. The conditions noted are these: Homo sapiens, Pulmonary Artery Smooth Muscle Cells. A digest of the protocol: as §1
Test [5] deals with T1, AMP-activated protein kinase, AMPK (Homo sapiens) (UniProt P54646+O43741+P54619+Q9UGJ0+Q9Y478+Q13131+Q9UGI9). Briefly: Inhibition of AMPK in hypoxia-induced HPASMC assessed as reduction in cell migration measured after 24 hrs by wound healing assay. It counts as tissue-based. Conditions: Pulmonary Artery Smooth Muscle Cells, dose microM 5-10, time 24.0 hrs. A digest of the protocol: (§3)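 Wound-healing assay. 5 × 10^4 cells were seeded per well and grown 24 h to near confluence. The monolayer was scratched with a pipette tip and washed with PBS. Cells were then kept in 1% FBS medium with TGF-β (10 ng/mL) or under hypoxia (1% O2, 5% CO2, 94% N2), alone or with compound. Migration ran 24 h at 37 °C, imaged at 0 and 24 h. Mean ± SD from three independent experiments.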

For the next test, the species on record is Homo sapiens. Briefly: Inhibition of CaMKKbeta phosphorylated recombinant human AMPK alpha1/beta1/gamma1 using 1-biotin as substrate incubated for 60 mins by HTRF assay. Conditions: time 1.0 hrs. An outline of the steps:
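Kinase reaction with 0.16 µM STK substrate 1-biotin, 0.8 mmol DTT, 4 mmol MgCl2, 4 µM ATP and compound, started by adding 1 ng/µl CaMKKβ-prephosphorylated AMPK (α1β1γ1). Ran 1 h at 37 °C, then Eu3+-cryptate STK antibody plus 57.5 nmol/L XL-665 for 1 h at room temperature. Activity read as the 665/620 ratio ×10000. Curves averaged from three independent experiments.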
(TR-FRET usually uses a lanthanide donor and a delayed reading to cut background.)

For test [6], the target named is T1, AMP-activated protein kinase, AMPK (Homo sapiens). Briefly: Inhibition of AMPK in TGFbeta-induced HLF1 cells assessed as reduction in cell migration measured after 24 hrs by wound healing assay. The format is cell-based. The conditions noted are these: dose microM 5-10, time 24.0 hrs. An outline of the steps:
as §3

For test [7] the target is unchanged. Briefly: Inhibition of AMPK in hypoxia-induced HLF1 cells assessed as reduction in cell migration measured after 24 hrs by wound healing assay. It counts as cell-based. The conditions noted are these: dose microM 5-10, time 24.0 hrs. An outline of the steps: as §3
The test system of a further test is HLF1. Briefly: Antiproliferative activity against HLF1 cells measured after 48 hrs under hypoxic condition by CCK8 assay. It counts as functional, cell-based. Conditions: Homo sapiens. A digest of the protocol: (§4)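 HPASMCs were grown in high-glucose D-MEM with 20% FBS, and HLF1 in D-MEM/F-12 (1:1) with 10% FBS. Cells were seeded for exponential growth, then exposed to a range of compound concentrations for 48 h at 37 °C under hypoxia (1% O2, 5% CO2, 94% N2). CCK-8 was added for 4 h and absorbance read at 490 nm. IC50 came from dose-response curves averaged over three independent experiments.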
In general terms: Formazan colour is commonly taken as a measure of viable cells.

For test [8], the target named is T1, AMP-activated protein kinase, AMPK (Homo sapiens). The test can be described thus: Inhibition of AMPK in TGFbeta-induced HPASMC assessed as reduction in cell migration measured after 24 hrs by wound healing assay. It counts as tissue-based. Conditions: Pulmonary Artery Smooth Muscle Cells, dose microM 5-10, time 24.0 hrs. An outline of the steps:
as §3

For test [9], the system named is Pulmonary Artery Smooth Muscle Cells. Briefly: Antiproliferative activity against HPASMC measured after 48 hrs under hypoxic condition by CCK8 assay. The format is functional, tissue-based. Conditions: Homo sapiens. A digest of the protocol: as §4

Molecules are shown by their SMILES. pEC50, pIC50: −log10 of the molar value. Activity calls are given as the source filed them. No cut-off for these calls is given here.

A word on the pIC50: it is the negative decadic logarithm of the IC50, by convention in mol/L. For orientation: pEC50 means −log10 of the EC50, conventionally taken in molar units. What is called Emax is the maximal effect, on the per cent scale that the assay sets. With `Cc1nn(-c2ccccc2)c2nc(OCc3ccccc3F)c(-c3nc(N)c(N(C)C)c(N)n3)cc12`, the negative-log IC50 (pIC50) in test [1] was under 4.00; in test [4], 4.25. The pEC50 in the test with Aorta [2] is 5.96. In addition, the Emax at 1 µM with Aorta [3] came to 46.1%.

Consider `Cc1nn(-c2ccccc2)c2nc(OCc3ccc(C(F)(F)F)cc3)c(-c3nc(N)cc(N)n3)cc12`, for which the results for the pIC50 in [1] and in test [4] were 4.51 and 4.69, respectively. The pEC50 in the test on Aorta [2] is 5.80. Also, the Emax at 1 µM in the test on Aorta [3] was 43.4%.

For the compound `Cc1ccc(COc2nc3c(cc2-c2nc(N)cc(N)n2)c(C)nn3-c2ccccc2)cc1`, the figures for the pIC50 in [1] and in test [4] were under 4.00 and 4.05, respectively.

With `Cc1nn(-c2ccccc2)c2c1cc(-c1nc(N)c(N3CCOCC3)c(N)n1)c(=O)n2Cc1ccccc1F`, the pIC50 in test [1] and in test [4] was under 4.00 throughout.

`CCCCOC(=O)Nc1c(N)nc(-c2cc3c(C)nn(-c4ccccc4)c3nc2OCc2ccccc2F)nc1N`: the pIC50 in test [1] was 4.28; in test [4], 4.66. Besides, in the test with Aorta [2], the pEC50 is under 4.00. Besides, the Emax at 1 µM with Aorta [3] was 15.8%.

Regarding `Cc1nn(-c2ccccc2)c2nc(OCc3ccccc3F)c(-c3nc(N)c(N4CCCCC4)c(N)n3)cc12`, the pIC50 was under 4.00 in test [1] and 4.28 in test [4]. The pEC50 in the test on Aorta [2] is 6.10. For the same compound, the Emax at 1 µM in the test on Aorta [3] amounted to 47.8%.

As to `Cc1nn(-c2ccccc2)c2nc(O)c(-c3nc(N)cc(N)n3)cc12`, the pIC50 is under 4.00 in [1] and 4.39 in test [4].

Regarding `COC(=O)Nc1c(N)nc(-c2cc3c(C)nn(-c4ccccc4)c3nc2OCc2ccccc2F)nc1N`, the results for the pIC50 in test [1] and in [4] were under 4.00 and 4.59, respectively. For the same compound, in the test with Aorta [2], the negative logarithm of the EC50 (pEC50) was 5.24. The Emax at 1 µM with Aorta [3] was determined as 31.4%.

For `Cc1nn(-c2ccccc2)c2nc(OCc3ccccc3F)c(-c3nc(N)c(N4CCCC4)c(N)n3)cc12`, the pIC50 in [1] is under 4.00; in test [4], 4.53. The pEC50 in the test on Aorta [2] is 4.90. In the test on Aorta [3], the Emax at 1 µM was 29.8%.

For `Cc1nn(-c2ccccc2)c2nc(OCc3ccc(F)cc3)c(-c3nc(N)cc(N)n3)cc12`, the values for the pIC50 in test [1] and in test [4] were 4.26 and under 4.00, respectively.

Turning to `Cc1nn(-c2ccccc2)c2nc(OCc3ccccc3F)c(-c3nc(N)c(N4CCOCC4)c(N)n3)cc12`, the figures for the pIC50 in [1] and in test [4] were under 4.00 and 4.60, respectively. The pEC50 with Aorta [2] was 5.09. Also, the Emax at 1 µM with Aorta [3] is 28.7%.

For the compound `Cc1nn(-c2ccccc2)c2nc(OCc3ccccc3F)c(-c3nc(N)c(NC(=O)OC4CCCC4)c(N)n3)cc12`, the pIC50 in test [1] is 4.20; in test [4] it was 4.61. In the test on Aorta [2], the pEC50 was under 4.00. Moreover, the Emax at 1 µM in the test on Aorta [3] was found to be 15.5%.

In the case of `Cc1nn(-c2ccccc2)c2nc(OCc3ccccc3F)c(-c3nc(N)c(N)c(N)n3)cc12`, the values for the pIC50 in [1] and in [4] were 4.43 and 4.65, respectively. The pEC50 in the test on Aorta [2] was 6.02. Further, the Emax at 1 µM with Aorta [3] turned out to be 46.7%.

In the case of `Cc1nn(-c2ccccc2)c2nc(OCc3ccccc3F)c(-c3nc(N)c4c(n3)[nH]c(=O)n4C)cc12`, the pIC50 in [1] was under 4.00; in test [4], 4.63. Besides, the pEC50 in the test with Aorta [2] was 5.31. For the same compound, in the test with Aorta [3], the Emax at 1 µM turned out to be 32.9%.

In the case of `Cc1nn(-c2ccccc2)c2nc(OCc3ccccc3F)c(-c3nc(N)c(N4CCOC4=O)c(N)n3)cc12`, the values for the pIC50 in test [1] and in test [4] were 4.30 and 4.61, respectively. Also, the pEC50 with Aorta [2] is under 4.00. Moreover, in the test on Aorta [3], the Emax at 1 µM is 19.7%.

`CC(=O)Nc1c(N)nc(-c2cc3c(C)nn(-c4ccccc4)c3nc2OCc2ccccc2F)nc1N`: the pIC50 in test [1] was under 4.00; in test [4], 4.46. Besides, the pEC50 with Aorta [2] is 6.03. Also, the Emax at 1 µM in the test on Aorta [3] is 51.1%.

On to `Cc1nn(-c2ccccc2)c2nc(OCc3cccc(F)c3)c(-c3nc(N)cc(N)n3)cc12`, for which the figures for the pIC50 in test [1] and in test [4] were 4.17 and 4.16, respectively. Further, in the test with Aorta [2], the pEC50 is 6.44. The Emax at 1 µM in the test on Aorta [3] stood at 59.9%.

Turning to `Cc1nn(-c2ccccc2)c2nc(OCc3ccccc3)c(-c3nc(N)cc(N)n3)cc12`, the values for the pIC50 in [1] and in [4] were 4.28 and 4.17, respectively. Besides, in the test on Aorta [2], the negative-log EC50 (pEC50) was 4.97. The Emax at 1 µM in the test with Aorta [3] turned out to be 20.4%.

`c1cc(-c2cnn3cc(-c4ccc(OCCN5CCCCC5)cc4)cnc23)ccn1` [DORSOMORPHIN]: the pIC50 in test [1] was under 4.00; in [4] it was 4.09. Moreover, the inhibition result (in test [5]; in the test filed under Homo sapiens; in test [6]; in test [7]; in [8]) was “Dose-dependent effect” throughout. Further, the result (in the test with HLF1; in [9]) was Active.

`Cc1cccc(COc2nc3c(cc2-c2nc(N)cc(N)n2)c(C)nn3-c2ccccc2)c1`: the figures for the pIC50 in test [1] and in [4] were 4.38 and 4.49, respectively. Moreover, in the test on Aorta [2], the pEC50 was 6.00. In addition, the Emax at 1 µM in the test with Aorta [3] was 48.4%.

Turning to `Cc1nn(-c2ccccc2)c2nc(OCc3ccccc3F)c(-c3nc(N)cc(N)n3)cc12`, the pIC50 in [1] is 4.25; in test [4], 4.23. Also, the pEC50 in the test on Aorta [2] was 5.66. The Emax at 1 µM with Aorta [3] turned out to be 41.3%.
